The values below come from ChEMBL document CHEMBL4364257, “Discovery of novel Bcr-AblT315I inhibitors with flexible linker. Part 1: Confirmation optimization of phenyl-1H-indazol-3-amine as hinge binding moiety” (Eur J Med Chem, 2019).

The IC50 is the concentration that inhibits the measured activity by half.

The target of data set [1] is Bcr/Abl fusion protein (Homo sapiens, UniProt P00519, T315I). Description: Inhibition of BCR/ABL T315I mutant (unknown origin) measured after 60 mins in presence of ATP by ADP-Glo kinase assay. It counts as protein assay. For orientation: In ADP-Glo the light output rises with the ADP produced.
For data set [2], the target named is Bcr/Abl fusion protein (Homo sapiens, UniProt P00519). Description: Inhibition of wild type BCR/ABL (unknown origin) measured after 60 mins in presence of ATP by ADP-Glo kinase assay. The format is protein assay.
The subject of data set [3] is K562. Description: Antiproliferative activity against human BCR/ABL positive K562 cells assessed as growth inhibition measured after 48 hrs by MTT assay. It counts as functional, cell-based. The settings on record: K562, 48 h. The essentials:
(§1)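 K562 and K562R (T315I) cells grown in RPMI 1640 + 10% FBS; 2500 cells/well seeded, 12 h at 37 °C, 5% CO2, then compounds at indicated final concentrations for 48 h. MTT 0.5 mg/mL final, 4 h at 37 °C; supernatant removed, DMSO added, absorbance at 490 nm. IC50 calculated from inhibition ratios.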

For data set [4], the system named is K-562R. Description: Antiproliferative activity against human K562R cells expressing BCR/ABL T315I mutant assessed as growth inhibition measured after 48 hrs by MTT assay. The format is functional, cell-based. The essentials:
as §1

Data set [5] deals with HEK293. Description: Cytotoxicity against human HEK293 cells upto 150 uM measured after 48 hrs by MTT assay. The format is cell-based. The settings on record: hek293, 48 h. The essentials:
(§2)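 Normal human cells (EA.hy926, Hek293) kept in DMEM + 10% FBS; 2500 cells/well, 12 h preincubation at 37 °C, 5% CO2; compound added at indicated final concentrations for 48 h. MTT at 0.5 mg/mL final for 4 h, formazan dissolved in DMSO, absorbance read at 490 nm.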
On the technique in general: Tetrazolium assays rely on reduction of a dye to a coloured formazan, in cell work by metabolically active cells.

Data set [6] deals with Proto-oncogene tyrosine-protein kinase Src (Homo sapiens, UniProt P12931). Put plainly: Inhibition of human recombinant full length N-terminal GST tagged SRC expressed in Escherichia coli using KVEKIGEGTYGVVYK-amide as substrate measured after 60 mins in presence of ATP by ADP-Glo kinase assay. The essentials:
(§3)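 ADP-Glo luminescence format: kinase with substrate/ATP mix and inhibitor in 40 mM Tris pH 7.4, 10 mM MgCl2, 0.1 mg/mL BSA, 1 mM DTT, 60 min at 30 °C. ADP-Glo reagent 40 min at room temperature to stop and deplete ATP, then detection reagent 30 min; luminescence read.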

Data set [7] concerns EA.hy 926. Put plainly: Cytotoxicity against human EAhy926 cells upto 150 uM measured after 48 hrs by MTT assay. The settings on record: ea.hy 926, 48 h. The format is cell-based. The essentials:
as §2

Data set [8] concerns the target Bcr/Abl fusion protein (Homo sapiens) (UniProt P00519+P11274). Put plainly: Inhibition of BCR/ABL phosphorylation in human K562 cells measured after 4 hrs by Western blot analysis. It counts as cell-based. Summed up: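 K562 cells exposed to DMSO vehicle or drug for 4 h, lysed in SDS sample buffer, BCA-normalized; equal protein run on SDS-PAGE, transferred to PVDF, blocked in 5% milk/TBS-0.1% Tween-20. Probed overnight at 4 °C for Bcr-Abl, p-Bcr-Abl, actin; HRP secondaries 2 h at room temperature; ECL detection.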
(A western blot detects proteins with antibodies after separation by electrophoresis.)

Data set [9] has as its target Tyrosine-protein kinase HCK (Homo sapiens, UniProt P08631). Put plainly: Inhibition of human recombinant N-terminal GST tagged HCK (230 to 497 residues) expressed in baculovirus infected Sf9 cells using poly (Glu,Tyr) 4:1 as substrate measured after 60 mins in presence of ATP by ADP-Glo kinase assay. The essentials: as §3
For data set [10], the target named is Mitogen-activated protein kinase 14 (Homo sapiens, UniProt Q16539). Description: Inhibition of human recombinant full length N-terminal GST tagged p38alpha expressed in baculovirus infected Sf9 cells using p38 peptide as substrate measured after 60 mins in presence of ATP by ADP-Glo kinase assay. The essentials:
as §3

Structures are written as SMILES.

Sequence of Proto-oncogene tyrosine-protein kinase Src (P12931 2-536 limits assumed): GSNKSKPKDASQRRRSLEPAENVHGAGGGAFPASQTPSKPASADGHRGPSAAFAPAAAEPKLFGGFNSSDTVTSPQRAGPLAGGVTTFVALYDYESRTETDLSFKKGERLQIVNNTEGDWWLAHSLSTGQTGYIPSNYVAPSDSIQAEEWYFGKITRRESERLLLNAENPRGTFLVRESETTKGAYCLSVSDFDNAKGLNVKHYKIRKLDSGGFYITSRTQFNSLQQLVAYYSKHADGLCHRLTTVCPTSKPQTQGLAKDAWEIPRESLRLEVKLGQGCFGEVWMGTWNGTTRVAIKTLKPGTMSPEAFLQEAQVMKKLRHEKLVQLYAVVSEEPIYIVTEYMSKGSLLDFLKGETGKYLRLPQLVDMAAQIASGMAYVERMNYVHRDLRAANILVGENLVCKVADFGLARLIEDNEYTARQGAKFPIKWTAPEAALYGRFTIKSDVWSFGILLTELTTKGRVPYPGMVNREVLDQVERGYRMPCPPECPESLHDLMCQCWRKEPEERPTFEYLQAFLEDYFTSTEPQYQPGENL
Sequence of Tyrosine-protein kinase HCK (P08631 whole entry, the tested form may be a part): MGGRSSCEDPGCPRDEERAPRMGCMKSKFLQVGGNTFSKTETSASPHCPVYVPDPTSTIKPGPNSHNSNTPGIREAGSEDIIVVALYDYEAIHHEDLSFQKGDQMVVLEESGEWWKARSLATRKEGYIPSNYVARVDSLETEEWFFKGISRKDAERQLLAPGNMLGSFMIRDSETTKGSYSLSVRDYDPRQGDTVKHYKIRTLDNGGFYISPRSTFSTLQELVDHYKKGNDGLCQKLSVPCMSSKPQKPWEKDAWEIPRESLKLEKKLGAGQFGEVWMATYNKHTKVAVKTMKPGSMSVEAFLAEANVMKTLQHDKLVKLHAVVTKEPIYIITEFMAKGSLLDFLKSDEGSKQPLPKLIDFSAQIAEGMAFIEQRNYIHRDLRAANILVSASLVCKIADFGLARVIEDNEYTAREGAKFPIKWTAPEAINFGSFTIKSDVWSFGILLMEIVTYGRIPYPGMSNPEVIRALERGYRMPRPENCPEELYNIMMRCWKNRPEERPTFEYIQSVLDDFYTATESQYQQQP
Sequence of Mitogen-activated protein kinase 14 (Q16539 whole entry): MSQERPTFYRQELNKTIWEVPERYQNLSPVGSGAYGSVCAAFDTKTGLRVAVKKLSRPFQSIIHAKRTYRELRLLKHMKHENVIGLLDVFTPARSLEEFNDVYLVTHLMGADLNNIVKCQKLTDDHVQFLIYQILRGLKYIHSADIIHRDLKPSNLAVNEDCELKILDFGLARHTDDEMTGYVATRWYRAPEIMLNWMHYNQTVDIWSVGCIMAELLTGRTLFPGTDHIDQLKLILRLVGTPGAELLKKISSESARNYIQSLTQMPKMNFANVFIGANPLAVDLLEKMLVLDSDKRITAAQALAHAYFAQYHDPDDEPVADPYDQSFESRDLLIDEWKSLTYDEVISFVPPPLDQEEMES

On to `Nc1n[nH]c2cccc(-c3ccc(C(=O)NCCNC(=O)c4ccc(Cl)c(C(F)(F)F)c4)cc3)c12`, for which the IC50 amounted to 20 µM in [1], 0.11 µM in [2] and 17.1 µM in [3].

For the molecule `CN(C)c1ccc(C(=O)NCCNC(=O)c2ccc(-c3cccc4[nH]nc(N)c34)cc2)cc1`, the IC50 was 76.8 µM in data set [1], 5.75 µM in data set [2] and greater than 150 µM in data set [3].

On to `Nc1n[nH]c2cc(-c3ccc(C(=O)N4CCN(C(=O)c5ccc(Br)cc5)CC4)cc3)ccc12`, for which the IC50 turned out to be 31.9 µM in data set [1], 6.28 µM in [2] and 11.3 µM in [3].

Consider `Nc1n[nH]c2cc(-c3ccc(C(=O)NCCNC(=O)c4ccc(Br)cc4)cc3)ccc12`, for which the IC50 is 2.68 µM in data set [1], 2.16 µM in data set [2] and 14 µM in data set [3].

Regarding `Cc1ccc(C(=O)N2CCN(C(=O)c3ccc(-c4cccc5[nH]nc(N)c45)cc3)CC2)cc1`, the half-maximal inhibitory concentration (IC50) in data set [1] is 179 µM; in [2] it was 5.85 µM; in data set [3], greater than 150 µM.

In the case of `Nc1n[nH]c2cc(-c3ccc(C(=O)NCCNC(=O)c4ccc(Cl)c(C(F)(F)F)c4)cc3)ccc12`, the IC50 in data set [1] is 0.17 µM; in data set [2] it was 0.043 µM; in data set [4], 5.42 µM; in [6], 15.1 µM; in [3] it was 1.65 µM; in data set [9] it was greater than 100 µM. Further, in [10], the IC50 was found to be 34.5 µM. The Activity result in data set [5] and in data set [7] was “Non-Toxic” throughout. For the same molecule, the inhibition entry in data set [8] is “Dose-dependent effect”.

As to `Nc1n[nH]c2cccc(-c3ccc(C(=O)N4CCN(C(=O)c5ccc(F)cc5)CC4)cc3)c12`, the IC50 in data set [1] is 20.9 µM; in data set [2], 17.6 µM; in [3], 102 µM.

Consider `Cc1ccc(NC(=O)c2ccc(CN3CCN(C)CC3)cc2)cc1Nc1nccc(-c2cccnc2)n1` [IMATINIB], for which the half-maximal inhibitory concentration (IC50) in data set [4] came out at 90 µM; in data set [3] it was 4.26 µM.

For `Cc1ccc(C(=O)NCCNC(=O)c2ccc(-c3cccc4[nH]nc(N)c34)cc2)cc1`, the half-maximal inhibitory concentration (IC50) in data set [3] is 5.93 µM.

In the case of `Nc1n[nH]c2cc(-c3ccc(C(=O)N4CCN(C(=O)c5ccc(Cl)c(C(F)(F)F)c5)CC4)cc3)ccc12`, the values for the concentration for half-maximal inhibition (IC50) in [1], in data set [2] and in data set [3] were 5.33 µM, 1.99 µM and 4.84 µM, respectively.

For the molecule `Cc1ccc(C(=O)NCCNC(=O)c2ccc(-c3ccc4c(N)n[nH]c4c3)cc2)cc1`, the IC50 in data set [1] is 4.3 µM; in data set [2] it was 0.38 µM; in [3], 1.45 µM.

Take `Nc1n[nH]c2cccc(-c3ccc(C(=O)N4CCN(C(=O)c5ccc(Cl)c(C(F)(F)F)c5)CC4)cc3)c12`: the IC50 was found to be 2.08 µM in data set [1], 10.7 µM in data set [2] and 4.9 µM in data set [3].

As to `CN(C)c1ccc(C(=O)N2CCN(C(=O)c3ccc(-c4cccc5[nH]nc(N)c45)cc3)CC2)cc1`, the half-maximal inhibitory concentration (IC50) in [1] was 86.1 µM; in [2], 4.28 µM; in data set [3] it was greater than 150 µM.

As to `Nc1n[nH]c2cccc(-c3ccc(C(=O)NCCNC(=O)c4ccc(F)cc4)cc3)c12`, the IC50 in data set [1] turned out to be 38.5 µM; in data set [2] it was 1.35 µM; in data set [3] it was 9.49 µM.

In the case of `Cc1ccc(C(=O)N2CCN(C(=O)c3ccc(-c4ccc5c(N)n[nH]c5c4)cc3)CC2)cc1`, the values for the IC50 in [1], in data set [2] and in data set [3] were 3.72 µM, 32.2 µM and 59.3 µM, respectively.

Consider `CN(C)c1ccc(C(=O)N2CCN(C(=O)c3ccc(-c4ccc5c(N)n[nH]c5c4)cc3)CC2)cc1`, for which the concentration for half-maximal inhibition (IC50) was found to be 6.23 µM in [1], 2.54 µM in [2] and 61.2 µM in [3].

Consider `CN(C)c1ccc(C(=O)NCCNC(=O)c2ccc(-c3ccc4c(N)n[nH]c4c3)cc2)cc1`, for which the IC50 in data set [1] was 0.29 µM; in [2], 3.45 µM; in data set [3], 7.52 µM.

Consider `Nc1n[nH]c2cc(-c3ccc(C(=O)NCCNC(=O)c4ccc(F)cc4)cc3)ccc12`, for which the values for the half-inhibitory concentration (IC50) in [1], in data set [2] and in [3] were 61.2 µM, 2.45 µM and 13.4 µM, respectively.

For `Nc1n[nH]c2cccc(-c3ccc(C(=O)NCCNC(=O)c4ccc(Br)cc4)cc3)c12`, the half-maximal inhibitory concentration (IC50) was 94.8 µM in [1], 31.6 µM in [2] and greater than 150 µM in [3].

Take `Nc1n[nH]c2cc(-c3ccc(C(=O)N4CCN(C(=O)c5ccc(F)cc5)CC4)cc3)ccc12`: the 50% inhibitory concentration (IC50) in [1] was 8.6 µM; in [2], 2.34 µM; in data set [3], 39.1 µM.

Take `Nc1n[nH]c2cccc(-c3ccc(C(=O)N4CCN(C(=O)c5ccc(Br)cc5)CC4)cc3)c12`: the IC50 in data set [1] was 1.5 µM; in [2], 7.12 µM; in data set [3] it was 9.25 µM.
